Results published in ChEMBL document CHEMBL1137693, “Antiamoebic coumarins from the root bark of Adina cordifolia and their new thiosemicarbazone derivatives” (Eur J Med Chem, 2009).

Experiment: Cytotoxicity against rat H9c2 cells assessed as cell viability at 3.125 to 200 ug/ml after 48 hrs by MTT assay
Format: cell-based
Details: read-out: Activity
In short: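 Rat H9c2 cardiac myoblasts maintained in high-glucose DMEM with 10% heat-inactivated FBS and antibiotics at 37 °C, 5% CO₂. Subconfluent cells exposed 48 h to 3.125–200 μg/ml. MTT (5 mg/ml) added for 45 min at 37 °C; formazan dissolved in acid isopropanol, absorbance read at 570 nm (reference 655 nm). Viability relative to untreated controls; triplicate.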

SMILES	viability at 48 h [%]
C/C(=N\NC(=S)N1CCC(Cc2ccccc2)CC1)c1c(O)ccc2ccc(=O)oc12	> 80
C/C(=N\NC(=S)NC12CC3CC(CC(C3)C1)C2)c1c(O)ccc2ccc(=O)oc12	> 80
C/C(=N\NC(=S)NCc1ccccc1)c1c(O)ccc2ccc(=O)oc12	> 80
